Measurements reported in ChEMBL document CHEMBL4033780, “Lipidated Brartemicin Analogues Are Potent Th1-Stimulating Vaccine Adjuvants” (J Med Chem, 2018).
The source made the active and inactive calls. The calls are words filed in the database; no cut-off is given here.

Columns and labels:
[1] = Toxicity in Atlantic horseshoe crab blood limulus amebocyte lysate by chromogenic endotoxin test; conditions: limulus polyphemus
How it was run: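 Endotoxin was measured by chromogenic Limulus amebocyte lysate assay at a sensitivity of ≤0.1 EU/mL.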

[2] = molecular target: T1, C-type lectin domain family 4 member E (Mus musculus) (UniProt Q9R0Q8); test: Agonist activity at mincle in wild type C57BL/6 mouse GM-CSF derived BMDM assessed as increase in IL-6 release at 0.1 to 1 nmol after 24 hrs by sandwich ELISA
T1 sequence (whole entry): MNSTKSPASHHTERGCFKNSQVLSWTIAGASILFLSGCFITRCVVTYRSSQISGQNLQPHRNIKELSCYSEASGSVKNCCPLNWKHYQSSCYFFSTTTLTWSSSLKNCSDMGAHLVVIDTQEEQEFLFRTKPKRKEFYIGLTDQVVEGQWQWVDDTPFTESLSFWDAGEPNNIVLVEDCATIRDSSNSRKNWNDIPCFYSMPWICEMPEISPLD
How it was run: (§1)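 Wild-type or Mincle−/− C57BL/6 bone marrow was cultured 8 days with GM-CSF 50 ng/mL in complete RPMI. Macrophages were detached with Acutase and seeded on ligand-coated plates (0.1 or 1 nmol/well); LPS 100 ng/mL was used as comparator. Supernatant was taken at 24 h and TNF, IL-6, IL-1β and MIP-2 measured by sandwich ELISA. Representative of three experiments in triplicate (±SD).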

[3] = molecular target: T1, C-type lectin domain family 4 member E (Mus musculus); test: Agonist activity at mincle in wild type C57BL/6 mouse GM-CSF derived BMDM assessed as increase in IL-1beta release at 0.1 to 1 nmol after 24 hrs by sandwich ELISA; how it was run: as §1
[4] = molecular target: T1, C-type lectin domain family 4 member E (Mus musculus); test: Agonist activity at mincle in wild type C57BL/6 mouse GM-CSF derived BMDM assessed as increase in MIP2 release at 0.1 to 1 nmol after 24 hrs by sandwich ELISA; how it was run: as §1
[5] = molecular target: T1, C-type lectin domain family 4 member E (Mus musculus); test: Agonist activity at mincle in wild type C57BL/6 mouse GM-CSF derived BMDM assessed as increase in TNF release at 0.1 to 1 nmol after 24 hrs by sandwich ELISA; how it was run: as §1
[6] = molecular target: T1, C-type lectin domain family 4 member E (Mus musculus); test: Binding affinity to recombinant mouse mincle extracellular domain fused with human IgG Fc expressed in HEK293T cells at 0.1 nmol by ELISA; assay type: cell-based; conditions: HEK-293T
[7] = molecular target: T2, C-type lectin domain family 4 member E (Homo sapiens) (UniProt Q9ULY5); test: Binding affinity to recombinant human mincle extracellular domain fused with human IgG Fc expressed in HEK293T cells at 0.1 nmol by ELISA; assay type: cell-based; conditions: HEK-293T
T2 sequence (whole entry): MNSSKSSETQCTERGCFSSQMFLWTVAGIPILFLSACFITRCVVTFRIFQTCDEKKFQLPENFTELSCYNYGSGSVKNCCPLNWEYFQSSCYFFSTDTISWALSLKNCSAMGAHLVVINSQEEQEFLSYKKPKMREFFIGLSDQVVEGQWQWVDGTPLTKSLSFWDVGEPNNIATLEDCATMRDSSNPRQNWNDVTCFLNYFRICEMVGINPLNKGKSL

[8] = molecular target: T2, C-type lectin domain family 4 member E (Homo sapiens); test: Agonist activity at human mincle coupled with FcRgamma expressed in 2B4-NFAT-GFP reporter cells after 18 hrs by flow cytometric analysis; assay type: cell-based
How it was run: (§2)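 2B4 NFAT-GFP reporter cells expressing mouse or human Mincle plus FcRγ were placed on plates coated with ligand at 0.01, 0.1 or 1 nmol/well; cells expressing FcRγ only served as negative control. Ligand was coated from isopropanol, 0.05 mM, and solvent evaporated. After 18 h, cells were harvested, stained with propidium iodide and GFP read by flow cytometry. Mean of three experiments in duplicate (±SEM).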

[9] = molecular target: T1, C-type lectin domain family 4 member E (Mus musculus); test: Agonist activity at mouse mincle coupled with FcRgamma expressed in 2B4-NFAT-GFP reporter cells after 18 hrs by flow cytometric analysis; assay type: cell-based; how it was run: as §2
[10] = test system: BMDM; test: Immunostimulatory activity in mincle-/- C57BL/6 mouse GM-CSF derived BMDM assessed as increase in TNF release at […] after 24 hrs by sandwich ELISA method; assay type: functional, cell-based; how it was run: as §1
[11] = test system: BMDM; test: Immunostimulatory activity in mincle-/- C57BL/6 mouse GM-CSF derived BMDM assessed as increase in MIP2 release at […] after 24 hrs by sandwich ELISA method; assay type: functional, cell-based; how it was run: as §1
[12] = test system: BMDM; test: Immunostimulatory activity in mincle-/- C57BL/6 mouse GM-CSF derived BMDM assessed as increase in IL-6 release at […] after 24 hrs by sandwich ELISA method; assay type: functional, cell-based; how it was run: as §1
[13] = test system: BMDM; test: Immunostimulatory activity in mincle-/- C57BL/6 mouse GM-CSF derived BMDM assessed as increase in IL-1beta release at […] after 24 hrs by sandwich ELISA method; assay type: functional, cell-based; how it was run: as §1
[14] = molecular target: T2, C-type lectin domain family 4 member E (Homo sapiens); test: Agonist activity at human mincle coupled with FcRgamma expressed in 2B4-NFAT-GFP reporter cells at higher concentration after 18 hrs by flow cytometric analysis; assay type: cell-based; how it was run: as §2
[15] = molecular target: T1, C-type lectin domain family 4 member E (Mus musculus); test: Agonist activity at mouse mincle coupled with FcRgamma expressed in 2B4-NFAT-GFP reporter cells up to 1 nmol after 18 hrs by flow cytometric analysis; assay type: cell-based; how it was run: as §2

Compound | Activity [1] | Activity [2] | Activity [3] | Activity [4] | Activity [5] | Activity [6] | Activity [7] | Activity [10] | Activity [11] | Activity [12] | Activity [13] | also measured
CCCCCCCOc1ccc(C(=O)OC[C@H]2O[C@H](O[C@H]3O[C@H](COC(=O)c4ccc(OCCCCCCC)cc4OCc4ccccc4)[C@@H](OCc4ccccc4)[C@H](OCc4ccccc4)[C@H]3OCc3ccccc3)[C@H](OCc3ccccc3)[C@@H](OCc3ccccc3)[C@@H]2OCc2ccccc2)c(OCc2ccccc2)c1 | <= 0.1 EU/ml |  |  |  |  |  |  |  |  |  |  | 
CCCCCCCCCCCCCCCCCCOc1cc(C)c(C(=O)OC[C@H]2O[C@H](O[C@H]3O[C@H](COC(=O)c4c(C)cc(OCCCCCCCCCCCCCCCCCC)cc4O)[C@@H](O)[C@H](O)[C@H]3O)[C@H](O)[C@@H](O)[C@@H]2O)c(O)c1 | <= 0.1 EU/ml | Active | Active | Active | Active | Active | Active | inactive | inactive | inactive | inactive | Activity [8]: Dose-dependent effect; Activity [9]: Dose-dependent effect
Cc1cc(OCc2ccccc2)cc(OCc2ccccc2)c1C(=O)OC[C@H]1O[C@H](O[C@H]2O[C@H](COC(=O)c3c(C)cc(OCc4ccccc4)cc3OCc3ccccc3)[C@@H](OCc3ccccc3)[C@H](OCc3ccccc3)[C@H]2OCc2ccccc2)[C@H](OCc2ccccc2)[C@@H](OCc2ccccc2)[C@@H]1OCc1ccccc1 | <= 0.1 EU/ml |  |  |  |  |  |  |  |  |  |  | 
O=C(OC[C@H]1O[C@H](O[C@H]2O[C@H](COC(=O)c3ccc(OCc4ccccc4)cc3OCc3ccccc3)[C@@H](OCc3ccccc3)[C@H](OCc3ccccc3)[C@H]2OCc2ccccc2)[C@H](OCc2ccccc2)[C@@H](OCc2ccccc2)[C@@H]1OCc1ccccc1)c1ccc(OCc2ccccc2)cc1OCc1ccccc1 | <= 0.1 EU/ml |  |  |  |  |  |  |  |  |  |  | 
COc1ccc(C(=O)OC[C@H]2O[C@H](O[C@H]3O[C@H](COC(=O)c4ccc(OC)cc4O)[C@@H](O)[C@H](O)[C@H]3O)[C@H](O)[C@@H](O)[C@@H]2O)c(O)c1 | <= 0.1 EU/ml | inactive | inactive | inactive | inactive | inactive | inactive | inactive | inactive | inactive | inactive | Activity [14]: Active
CCCCCCCOc1ccc(C(=O)OC[C@H]2O[C@H](O[C@H]3O[C@H](COC(=O)c4ccc(OCCCCCCC)cc4)[C@@H](OCc4ccccc4)[C@H](OCc4ccccc4)[C@H]3OCc3ccccc3)[C@H](OCc3ccccc3)[C@@H](OCc3ccccc3)[C@@H]2OCc2ccccc2)cc1 | <= 0.1 EU/ml |  |  |  |  |  |  |  |  |  |  | 
COc1ccc(C(=O)OC[C@H]2O[C@H](O[C@H]3O[C@H](COC(=O)c4ccc(OC)cc4OCc4ccccc4)[C@@H](OCc4ccccc4)[C@H](OCc4ccccc4)[C@H]3OCc3ccccc3)[C@H](OCc3ccccc3)[C@@H](OCc3ccccc3)[C@@H]2OCc2ccccc2)c(OCc2ccccc2)c1 | <= 0.1 EU/ml |  |  |  |  |  |  |  |  |  |  | 
CCCCOc1ccc(C(=O)OC[C@H]2O[C@H](O[C@H]3O[C@H](COC(=O)c4ccc(OCCCC)cc4OCc4ccccc4)[C@@H](OCc4ccccc4)[C@H](OCc4ccccc4)[C@H]3OCc3ccccc3)[C@H](OCc3ccccc3)[C@@H](OCc3ccccc3)[C@@H]2OCc2ccccc2)c(OCc2ccccc2)c1 | <= 0.1 EU/ml |  |  |  |  |  |  |  |  |  |  | 
CCCCCCCCCCCCCCCCCCOc1ccc(C(=O)OC[C@H]2O[C@H](O[C@H]3O[C@H](COC(=O)c4ccc(OCCCCCCCCCCCCCCCCCC)cc4)[C@@H](O)[C@H](O)[C@H]3O)[C@H](O)[C@@H](O)[C@@H]2O)cc1 | <= 0.1 EU/ml | Active | Active | Active | Active | Active | Active | inactive | inactive | inactive | inactive | Activity [8]: Dose-dependent effect; Activity [9]: Dose-dependent effect
Cc1cc(O)cc(O)c1C(=O)OC[C@H]1O[C@H](O[C@H]2O[C@H](COC(=O)c3c(C)cc(O)cc3O)[C@@H](O)[C@H](O)[C@H]2O)[C@H](O)[C@@H](O)[C@@H]1O [BRARTEMICIN] | <= 0.1 EU/ml | inactive | inactive | inactive | inactive | inactive | inactive | inactive | inactive | inactive | inactive | Activity [15]: inactive
CCCCCCCCCCCCCCCCCCOc1cc(C)c(C(=O)OC[C@H]2O[C@H](O[C@H]3O[C@H](COC(=O)c4c(C)cc(OCCCCCCCCCCCCCCCCCC)cc4OCc4ccccc4)[C@@H](OCc4ccccc4)[C@H](OCc4ccccc4)[C@H]3OCc3ccccc3)[C@H](OCc3ccccc3)[C@@H](OCc3ccccc3)[C@@H]2OCc2ccccc2)c(OCc2ccccc2)c1 | <= 0.1 EU/ml |  |  |  |  |  |  |  |  |  |  | 
CCCCCCCCCCCCCCCCCCOc1ccc(C(=O)OC[C@H]2O[C@H](O[C@H]3O[C@H](COC(=O)c4ccc(OCCCCCCCCCCCCCCCCCC)cc4OCc4ccccc4)[C@@H](OCc4ccccc4)[C@H](OCc4ccccc4)[C@H]3OCc3ccccc3)[C@H](OCc3ccccc3)[C@@H](OCc3ccccc3)[C@@H]2OCc2ccccc2)c(OCc2ccccc2)c1 | <= 0.1 EU/ml |  |  |  |  |  |  |  |  |  |  | 
CCCCCCCCCCCCCCCCCCOc1ccc(C(=O)OC[C@H]2O[C@H](O[C@H]3O[C@H](COC(=O)c4ccc(OCCCCCCCCCCCCCCCCCC)cc4)[C@@H](OCc4ccccc4)[C@H](OCc4ccccc4)[C@H]3OCc3ccccc3)[C@H](OCc3ccccc3)[C@@H](OCc3ccccc3)[C@@H]2OCc2ccccc2)cc1 | <= 0.1 EU/ml |  |  |  |  |  |  |  |  |  |  | 
O=C(OC[C@H]1O[C@H](O[C@H]2O[C@H](COC(=O)c3ccc(O)cc3O)[C@@H](O)[C@H](O)[C@H]2O)[C@H](O)[C@@H](O)[C@@H]1O)c1ccc(O)cc1O | <= 0.1 EU/ml | inactive | inactive | inactive | inactive | inactive | inactive | inactive | inactive | inactive | inactive | Activity [15]: inactive
